Results from paper PMC3074353 (Biochemistry, 2011).
Read-outs that look alike come from different tables or passages of the source.

Assays:
[1] = target: T1, RPTPα (amino acids 224–802) (Homo sapiens, UniProt P18433); assay: PTP activity assay with synthetic pY peptides as substrates, RPTPα; type: biochemical; conditions: for kcat/KM: same buffer pH 7.4, three or more independent experiments; for Km: same buffer pH 7.4, mean ± SD, three or more independent experiments
[2] = system: catalytic domain of SHP-2 [SHP-2(ΔSH2)]; assay: PTP activity assay with synthetic pY peptides as substrates, SHP-2; type: biochemical; conditions: for Km / kcat/KM: same buffer pH 7.4, three or more independent experiments; for Km: mean ± SD
[3] = system: catalytic domain of SHP-1 [SHP-1(ΔSH2)]; assay: PTP activity assay with synthetic pY peptides as substrates, SHP-1; type: biochemical; conditions: for Km / kcat/KM: same buffer pH 7.4, three or more independent experiments; for Km: mean ± SD
Chain of catalytic domain of SHP-1 [SHP-1(ΔSH2)] (P29350 244-515 limits assumed, stated change not applied): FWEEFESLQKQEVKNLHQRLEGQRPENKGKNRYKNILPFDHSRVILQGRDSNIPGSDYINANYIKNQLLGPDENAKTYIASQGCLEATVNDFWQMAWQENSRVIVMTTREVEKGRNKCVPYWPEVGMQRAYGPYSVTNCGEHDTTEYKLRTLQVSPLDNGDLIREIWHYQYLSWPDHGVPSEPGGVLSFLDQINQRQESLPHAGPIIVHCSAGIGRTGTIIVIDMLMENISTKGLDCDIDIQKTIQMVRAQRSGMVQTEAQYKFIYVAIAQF

[4] = target: T2, PTP1B (amino acids 1–321) (Homo sapiens, UniProt P18031); assay: PTP activity assay with synthetic pY peptides as substrates, PTP1B; type: biochemical
T2 sequence (P18031 1-321): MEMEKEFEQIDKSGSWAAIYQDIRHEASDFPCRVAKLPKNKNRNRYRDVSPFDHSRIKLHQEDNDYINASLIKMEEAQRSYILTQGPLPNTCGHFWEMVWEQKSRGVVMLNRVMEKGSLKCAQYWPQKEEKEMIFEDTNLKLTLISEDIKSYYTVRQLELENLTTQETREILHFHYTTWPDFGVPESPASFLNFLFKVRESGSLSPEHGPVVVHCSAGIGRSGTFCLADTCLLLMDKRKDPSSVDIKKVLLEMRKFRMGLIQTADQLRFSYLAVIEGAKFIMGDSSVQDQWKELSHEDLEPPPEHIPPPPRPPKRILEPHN
Method in brief: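 PTP1B catalytic fragment (residues 1–321) expressed in E. coli, quantified by Bradford against BSA. For alanine-scan peptides, kinetic constants came from fitting progress curves to the integrated Michaelis–Menten equation.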

[5] = target: T2, PTP1B (amino acids 1–321); conditions: ref [36], cited from earlier work
[6] = target: T1, RPTPα (amino acids 224–802); conditions: literature value, ref [20]; cited from earlier work

Compound	Km ([2]; SHP-2) [µM]	kcat/KM ([2]; SHP-2) [M⁻¹ s⁻¹]	Km ([3]; SHP-1) [µM]	kcat/KM ([3]; SHP-1) [M⁻¹ s⁻¹]	also measured
O=P(O)(O)Oc1ccccc1 [Phenyl phosphate, reference compound]					kcat/KM [1]: 20 M⁻¹ s⁻¹
O=[N+]([O-])c1ccc(OP(=O)(O)O)cc1 [pNPP, reference compound]					Km [1]: 2700 ± 300 µM; kcat/KM [1]: 190 M⁻¹ s⁻¹
ADEDFpYAA	34 ± 2	820000			
AYTEpYTpYAA			9.1 ± 1	1.9e+06	
Ac-AAAAApYEEVH-NH2					kcat/KM [1]: 39000 M⁻¹ s⁻¹
Ac-AAAAApYRHRR-NH2					kcat/KM value [4]: > 10^5 M^−1 s^−1; Km [1]: 2600 ± 200 µM; kcat/KM [1]: 12000 M⁻¹ s⁻¹
Ac-AAAApYAAAA-NH2					kcat/KM ([5]; literature value): 1.3 ^b μM^−1 s^−1; kcat/KM value [5]: 1.3e+06 M⁻¹ s⁻¹
Ac-AKFEDTpYAA-NH2			58 ± 13	340000	
Ac-ARKRIpYAA-NH2					kcat/KM value [4]: > 10^5 M^−1 s^−1; Km [1]: 490 ± 30 µM; kcat/KM [1]: 80000 M⁻¹ s⁻¹
Ac-ASSDDpYAA-NH2					kcat/KM [1]: 13000 M⁻¹ s⁻¹
Ac-AVWEFpYpYAA-NH2			7.5 ± 2	3.3e+06	
Ac-ApYpYWTApYAA-NH2					kcat/KM value [4]: 1.51e+07 M⁻¹ s⁻¹
Ac-DWEDFpYAA-NH2	17 ± 2	1.7e+06			
Ac-EIFDFpYAA-NH2	54 ± 6	480000	27 ± 4	1.2e+06	
Ac-FDIDIpYAA-NH2	39 ± 5	770000	13 ± 1	2.5e+06	
Ac-FYDIDpYAA-NH2	66 ± 13	750000	28 ± 2	2.4e+06	
Ac-RRISTpYAA-NH2					kcat/KM value [4]: > 10^5 M^−1 s^−1; Km [1]: 1200 ± 100 µM; kcat/KM [1]: 41000 M⁻¹ s⁻¹
Ac-RTLAApYAAAA-NH2					kcat/KM value [4]: 510000 M⁻¹ s⁻¹

Compound	Km ([2]; SHP-2) [µM]	kcat/KM ([2]; SHP-2) [M⁻¹ s⁻¹]	Km ([3]; SHP-1) [µM]	kcat/KM ([3]; SHP-1) [M⁻¹ s⁻¹]	also measured
Ac-RTLAApYEEVH-NH2					kcat/KM value [4]: 840000 M⁻¹ s⁻¹
Ac-RTLAApYRFQK-NH2					kcat/KM value [4]: 220000 M⁻¹ s⁻¹
Ac-SASASpYDWEF-NH2	180 ± 7	190000	48 ± 9	250000	increase of kcat/KM relative to Ac-SASASpYSASA-NH2 ([3]; SHP-1): 19 fold; increase of kcat/KM relative to Ac-SASASpYSASA-NH2 ([2]; SHP-2): 10 fold
Ac-SASASpYSASA-NH2	2300 ± 400	18000	1990 ± 420	13000	Km [1]: 530 ± 150 µM; kcat/KM [1]: 43000 M⁻¹ s⁻¹
Ac-WAGDDpYAA-NH2	68 ± 15	530000	45 ± 5	1.3e+06	higher reactivity to SHP-1 than to SHP-2 (kcat/KM ratio) ([3]; SHP-1 versus SHP-2): 2.5 fold
Ac-WDEDFpYAA-NH2	43 ± 2	1.1e+06			
Ac-WDEDFpYDWEF-NH2	6.3 ± 0.4	6.8e+06	3.2 ± 0.3	2.3e+07	kcat/KM value ([3]; SHP-1): 2.3e+07 M⁻¹ s⁻¹; increase of activity relative to peptide 6 (Ac-WDEDFpYSASA-NH2) ([2]; SHP-2, C-terminal SASA replaced by acidic motif DWEF): 6.2 fold
Ac-WDEDFpYSASA-NH2	46 ± 10	1.1e+06	53 ± 10	700000	increase of kcat/KM relative to Ac-SASASpYSASA-NH2 ([3]; SHP-1): 54 fold; increase of kcat/KM relative to Ac-SASASpYSASA-NH2 ([2]; SHP-2): 61 fold; higher activity of SHP-2 than of SHP-1 (kcat/KM ratio) ([2]; SHP-2 versus SHP-1): 1.6 fold; kcat/KM [1]: 69000 M⁻¹ s⁻¹
DAEDFpYAA	28 ± 3	1.1e+06			
DFEDFpYAA	23 ± 2	1.6e+06			
EADTApYAA					Km [1]: 1400 ± 100 µM; kcat/KM [1]: 19000 M⁻¹ s⁻¹
FDEDFpYAA	31 ± 6	1e+06			
LIEDNEpYTARQGA					Km [6]: 770 ± 20 µM; kcat [6]: 8.3 ± 0.2 s⁻¹; kcat/KM [6]: 11000 M⁻¹ s⁻¹
TATEPQpYQPGENL					Km [6]: 1070 ± 30 µM; kcat [6]: 9.7 ± 0.2 s⁻¹; kcat/KM [6]: 9100 M⁻¹ s⁻¹
TSTEPQpYQPGENL					Km [6]: 1160 ± 140 µM; kcat [6]: 8.9 ± 0.5 s⁻¹; kcat/KM [6]: 7700 M⁻¹ s⁻¹
WDEDFpYRWKF	210 ± 35	340000	150 ± 15	280000	
WRKRFpYDWEF	560 ± 140	2300	780 ± 640	2200	
